In ChEMBL document CHEMBL1773042, “Antiproliferative triterpenes from the leaves and twigs of Juglans sinensis on HSC-T6 cells” (2011) one finds inhibition, Activity and viability data, which are given here for 8 compounds.

Experiment [1] in a line: Antiproliferative activity against rat HSC-T6 cells at 100 uM after 48 hrs by MTT assay. It counts as functional. Conditions: HSC-T6, 48 h. The essentials: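 HSC-T6 (immortalized rat hepatic stellate line) kept in DMEM with 10% heat-inactivated FBS, penicillin/streptomycin, 37 °C, 5% CO2. Seeded at 5 × 10^4 cells/mL, grown 24 h, then exposed 48 h to vehicle or compound (10–100 μM, DMSO final 0.1%). MTT 2 mg/mL for 2 h, absorbance at 540 nm. Proliferation given as 100 × treated/vehicle absorbance. Mean of three independent experiments.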

Experiment [2] can be described thus: Cell cycle arrest in rat HSC-T6 cells assessed as inhibition of DNA synthesis at sub-G1 phase at 25 uM after 24 hrs. Set-up: scale not given: the % may be the effect or the level left. It counts as functional, cell-based. Summed up:
(§1)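 Cells seeded at 5 × 10^5 cells/mL for 24 h, then treated at 25 μM for 24 or 48 h; controls received vehicle. Cells were harvested, washed twice in PBS pH 7.4 and fixed overnight in ice-cold 70% ethanol at 4 °C. Stained with PI/RNase buffer for 30 min at room temperature, then flow cytometry for phase distribution. Mean ± SD, three independent experiments in triplicate wells.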

A short description of experiment [3]: Cell cycle arrest in rat HSC-T6 cells assessed as inhibition of DNA synthesis at G0/G1 phase at 25 uM after 24 hrs. It counts as functional, cell-based. Set-up: scale not given: the % may be the effect or the level left. The essentials: as §1
Experiment [4] in a line: Cell cycle arrest in rat HSC-T6 cells assessed as inhibition of DNA synthesis at S phase at 25 uM after 24 hrs. It counts as functional, cell-based. Set-up: scale not given: the % may be the effect or the level left. The essentials: as §1
The nature of experiment [5]: Cell cycle arrest in rat HSC-T6 cells assessed as inhibition of DNA synthesis at G0/G1 phase at 25 uM after 48 hrs. It counts as functional, cell-based. Set-up: scale not given: the % may be the effect or the level left. The essentials:
as §1

The subject of experiment [6] is HSC-T6. As to the kind of experiment: Induction of apoptosis in rat HSC-T6 cells assessed as change in cell morphology at 10 to 50 uM by phase contrast microscopy. It counts as functional, cell-based. The conditions noted are these: TDE = time-dependent effect.
Experiment [7] deals with HSC-T6. Briefly: Induction of apoptosis in rat HSC-T6 cells assessed as change in cell morphology after 24 hrs by phase contrast microscopy. It counts as functional, cell-based.
The subject of experiment [8] is HSC-T6. Briefly: Induction of apoptosis in rat HSC-T6 cells assessed as change in cell morphology after 48 hrs by phase contrast microscopy. It counts as functional, cell-based.
A short description of experiment [9]: Cell cycle arrest in rat HSC-T6 cells assessed as inhibition of DNA synthesis at G2/M phase at 25 uM after 48 hrs. It counts as functional, cell-based. Set-up: scale not given: the % may be the effect or the level left. The essentials:
as §1

A short description of experiment [10]: Cell cycle arrest in rat HSC-T6 cells assessed as inhibition of DNA synthesis at S phase at 25 uM after 48 hrs. It counts as functional, cell-based. Set-up: scale not given: the % may be the effect or the level left. Summed up:
as §1

Experiment [11] in a line: Cell cycle arrest in rat HSC-T6 cells assessed as inhibition of DNA synthesis at G2/M phase at 25 uM after 24 hrs. It counts as functional, cell-based. Set-up: scale not given: the % may be the effect or the level left. The essentials:
as §1

Experiment [12] is described as follows: Cell cycle arrest in rat HSC-T6 cells assessed as inhibition of DNA synthesis at sub-G1 phase at 25 uM after 48 hrs. It counts as functional, cell-based. Set-up: scale not given: the % may be the effect or the level left. The essentials: as §1
A short description of experiment [13]: Antiproliferative activity against rat HSC-T6 cells at 10 uM after 48 hrs by MTT assay. Type of experiment: functional. The conditions noted are these: HSC-T6, 48 h.
Experiment [14] in a line: Antiproliferative activity against rat HSC-T6 cells at 50 uM after 48 hrs by MTT assay. Type of experiment: functional. Conditions: HSC-T6, 48 h. (In general: Formazan colour is commonly taken as a measure of viable cells.)
The nature of experiment [15]: Induction of apoptosis in rat HSC-T6 cells assessed as late apoptotic cells at 25 uM after 24 hrs using Annexin V-FITC staining by flow cytometry. It counts as functional. Summed up: (§2)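 After 24 h seeding at 5 × 10^5 cells/mL, HSC-T6 cells were treated at 10 or 25 μM for 24 or 48 h, then collected and washed twice with PBS. Annexin-V/PI double staining with flow cytometry separated Annexin-V+/PI− (early apoptotic), Annexin-V+/PI+ (late apoptotic) and Annexin-V−/PI+ (dead) cells, expressed as percentages. Data representative of three independent experiments.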

The nature of experiment [16]: Induction of apoptosis in rat HSC-T6 cells assessed as dead cells at 25 uM after 48 hrs using Annexin V-FITC staining by flow cytometry. Type of experiment: functional. The essentials:
(§3)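 HSC-T6 cells seeded at 5 × 10^5 cells/mL in 12-well plates for 24 h, then exposed to compound at 10 or 25 μM for 24 or 48 h. Harvested, washed twice in PBS pH 7.4, stained with Annexin-V/PI and analysed by flow cytometry. Dead cells scored as Annexin-V−/PI+, given as percentage. Representative of three independent experiments.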

The nature of experiment [17]: Induction of apoptosis in rat HSC-T6 cells assessed as viable cells at 10 uM after 48 hrs using Annexin V-FITC staining by flow cytometry. Conditions: HSC-T6, 48 h, read-out: Activity. It counts as functional. The essentials: as §2
Experiment [18] is described as follows: Induction of apoptosis in rat HSC-T6 cells assessed as viable cells at 10 uM after 24 hrs using Annexin V-FITC staining by flow cytometry. Type of experiment: functional. The conditions noted are these: HSC-T6, 24 h, read-out: Activity. Summed up: as §2
For orientation: A flow cytometer gives signals particle by particle.

The nature of experiment [19]: Induction of apoptosis in rat HSC-T6 cells assessed as dead cells at 10 uM after 48 hrs using Annexin V-FITC staining by flow cytometry. Type of experiment: functional. The essentials: as §3
Experiment [20] is described as follows: Induction of apoptosis in rat HSC-T6 cells assessed as early apoptotic cells at 10 uM after 24 hrs using Annexin V-FITC staining by flow cytometry. Type of experiment: functional. The essentials: as §2
Experiment [21] can be described thus: Induction of apoptosis in rat HSC-T6 cells assessed as late apoptotic cells at 10 uM after 48 hrs using Annexin V-FITC staining by flow cytometry. It counts as functional. The essentials: as §2
Experiment [22] in a line: Induction of apoptosis in rat HSC-T6 cells assessed as early apoptotic cells at 25 uM after 48 hrs using Annexin V-FITC staining by flow cytometry. It counts as functional. The essentials: as §2
The nature of experiment [23]: Induction of apoptosis in rat HSC-T6 cells assessed as viable cells at 25 uM after 24 hrs using Annexin V-FITC staining by flow cytometry. Type of experiment: functional. The conditions noted are these: HSC-T6, 24 h, read-out: Activity. Summed up: as §2
Experiment [24] in a line: Induction of apoptosis in rat HSC-T6 cells assessed as dead cells at 10 uM after 24 hrs using Annexin V-FITC staining by flow cytometry. Type of experiment: functional. Summed up: as §3
A short description of experiment [25]: Induction of apoptosis in rat HSC-T6 cells assessed as late apoptotic cells at 25 uM after 48 hrs using Annexin V-FITC staining by flow cytometry. Type of experiment: functional. Summed up: as §2
A short description of experiment [26]: Induction of apoptosis in rat HSC-T6 cells assessed as viable cells at 25 uM after 48 hrs using Annexin V-FITC staining by flow cytometry. Type of experiment: functional. The conditions noted are these: HSC-T6, 48 h, read-out: Activity. Summed up:
as §2

Experiment [27] is described as follows: Induction of apoptosis in rat HSC-T6 cells assessed as dead cells at 25 uM after 24 hrs using Annexin V-FITC staining by flow cytometry. Type of experiment: functional. The essentials: as §3
A short description of experiment [28]: Induction of apoptosis in rat HSC-T6 cells assessed as late apoptotic cells at 10 uM after 24 hrs using Annexin V-FITC staining by flow cytometry. Type of experiment: functional. The essentials:
as §2

Experiment [29] is described as follows: Induction of apoptosis in rat HSC-T6 cells assessed as early apoptotic cells at 10 uM after 48 hrs using Annexin V-FITC staining by flow cytometry. It counts as functional. Summed up: as §2
A short description of experiment [30]: Induction of apoptosis in rat HSC-T6 cells assessed as early apoptotic cells at 25 uM after 24 hrs using Annexin V-FITC staining by flow cytometry. Type of experiment: functional. The essentials: as §2

As a reminder, the inhibition is the share of the control response that was lost under treatment.

As to `C[C@H]1[C@H](C)CC[C@]2(C(=O)O)CC[C@]3(C)C(=CC[C@@H]4[C@@]5(C)CCC(=O)[C@@](C)(CO)[C@@H]5CC[C@]43C)[C@H]12`, the inhibition at 100 µM in [1] was 77.9%.
Same read-out and setting: to `C[C@H]1[C@H](C)CC[C@]2(C(=O)O)CC[C@]3(C)C(=CC[C@@H]4[C@@]5(C)C[C@@H](O)[C@@H](O)[C@@](C)(CO)[C@@H]5CC[C@]43C)[C@H]12` belongs 20.6%.
As for `CC1(C)C=C2[C@H]3CC[C@@H]4[C@@]5(C)C(=O)C[C@H](O)C(C)(C)[C@@H]5CC[C@@]4(C)[C@]3(C)CC[C@@]2(C)CC1`, the Activity in [2] is 1.9%; in experiment [3] it was 53.2%; in experiment [4], 14%; in [5] it was 43.6%; with HSC-T6 [6], “tde”; in the experiment on HSC-T6 [7], “Dose-dependent effect”. The Activity result in the experiment with HSC-T6 [8] was “Dose-dependent effect”; in [9] it was 18.8%; in experiment [10], 10.6%; in experiment [11], 17.8%; in experiment [12], 5%. In experiment [1], this compound yielded an inhibition at 100 µM of 14.2%.
On to `O=C(O[C@@H]1Cc2c(O)cc(O)cc2O[C@@H]1c1cc(O)c(O)c(O)c1)c1cc(O)c(O)c(O)c1` [EPIGALOCATECHIN GALLATE], for which the Activity in [2] turned out to be 1.9%; in experiment [3] it was 51.9%; in experiment [4], 12.1%; in experiment [5] it was 42.3%; in experiment [9], 19.6%; in experiment [10], 8.3%. The Activity is 20.1% in [11] and 4.5% in experiment [12]. In addition, in [13], the inhibition at 10 µM stood at 83.8%. The compound also came in with an inhibition at 50 µM in [14] of 41.7%. Further, the inhibition at 100 µM in experiment [1] stood at 33.4%.
Regarding `C[C@H]1[C@H](C)CC[C@]2(C(=O)O)CC[C@]3(C)C(=CC[C@@H]4[C@@]5(C)C[C@@H](O)[C@H](O)C(C)(C)[C@@H]5CC[C@]43C)[C@H]12` [COROSOLIC ACID], the Activity amounted to 12.4% in experiment [2]; 15.24% in experiment [15]; 31.85% in experiment [16]; 44.6% in [3]; 5.44% in experiment [19]; 6.23% in [20]. The Activity was 17.8% in [21]; 10.6% in [4]; 14.7% in [5]; 4.41% in experiment [22]; “tde” in the experiment with HSC-T6 [6]; 3.16% in experiment [24]. Further, the Activity result is “Dose-dependent effect” with HSC-T6 [7]; 9.23% in [25]; “Dose-dependent effect” in the experiment on HSC-T6 [8]; 6% in [9]; 4.3% in experiment [10]; 8.77% in experiment [27]. The Activity stood at 7.12% in experiment [28]; 10.14% in experiment [29]; 10.45% in experiment [30]; 20.6% in experiment [11]; 57.7% in experiment [12]. In addition, the figures for the viability at 10 µM in experiment [17] and in experiment [18] were 66.6% and 83.5%, respectively. Further, the viability at 25 µM in experiment [23] was 65.5%; in experiment [26], 54.5%. The inhibition at 100 µM in [1] was found to be 15.6%.
Regarding `C[C@H]1[C@H](C)CC[C@]2(C(=O)O)CC[C@]3(C)C(=CC[C@@H]4[C@@]5(C)CC[C@H](O)C(C)(C)[C@@H]5CC[C@]43C)[C@H]12` [URSOLIC ACID], the Activity in experiment [2] was 2.9%; in experiment [3] it was 56.4%; in [4], 11.9%; in [5], 39.7%; in the experiment with HSC-T6 [6], “tde”; in the experiment with HSC-T6 [7], “Dose-dependent effect”. For the same compound, the Activity entry with HSC-T6 [8] was “Dose-dependent effect”; in [9], 16.7%; in experiment [10], 9.6%; in experiment [11], 18.9%; in experiment [12] it was 17%. The compound further had an inhibition at 100 µM in [1] of 14.8%.
Compound `C[C@H]1[C@H](C)CC[C@]2(C(=O)O)CC[C@]3(C)C(=CC[C@@H]4[C@@]5(C)CC[C@H](O)[C@@](C)(CO)[C@@H]5CC[C@]43C)[C@H]12` returned an inhibition at 100 µM in experiment [1] of 50%.
Take `C=C(C)[C@@H]1CC[C@]2(C)CC[C@]3(C)[C@H](CC[C@@H]4[C@@]5(C)C[C@@H](O)[C@H](O)C(C)(C)[C@@H]5CC[C@]43C)[C@@H]12`: the Activity in experiment [2] was 1.9%; in [3], 55.9%; in experiment [4], 13.7%; in experiment [5] it was 47.2%; with HSC-T6 [6] it was “tde”; in the experiment on HSC-T6 [7], “Dose-dependent effect”. Besides, the Activity entry in the experiment on HSC-T6 [8] is “Dose-dependent effect”; in experiment [9], 18%; in experiment [10], 11%; in [11] it was 19.3%; in experiment [12], 5.4%. Moreover, the inhibition at 100 µM in [1] was found to be 11%.
